# Source: ChEMBL document CHEMBL3621107, “Ring fusion strategy for synthesis and lead optimization of sulfur-substituted anthra[1,2-c][1,2,5]thiadiazole-6,11-dione derivatives as promising scaffold of antitumor agents” (Eur J Med Chem, 2015)
# Key:
# Malme-3M = assay: Cytotoxicity against human MALME-3M cells assessed as cell growth at 10 uM after 48 hrs by SRB assay relative to control; assay type: functional; settings: read-out: Activity
# Procedure, shortened: (§1)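 First-stage NCI-60 screen by the NCI Developmental Therapeutics Program. Each compound was tested once at a single concentration of 10 μM against the 60-cell-line panel. Growth percentage was reported for each cell line.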
# SK-MEL-28 = assay: Cytotoxicity against human SK-MEL-28 cells assessed as cell growth at 10 uM after 48 hrs by SRB assay relative to control; assay type: functional; settings: SK-MEL-28, 48 h, read-out: Activity
# Procedure, shortened: (§2)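 First-stage NCI DTP one-dose screen against the 60 human tumour cell line panel. Compounds were tested at a single 10 μM level, and results are given as growth percentage.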
# UACC-62 = assay: Cytotoxicity against human UACC62 cells assessed as cell growth at 10 uM after 48 hrs by SRB assay relative to control; assay type: functional; settings: UACC-62, 48 h, read-out: Activity
# Procedure, shortened: (§3)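 NCI-60 one-dose screen run by NCI DTP: each cell line exposed to a single 10 µM dose, and percentage growth recorded against untreated growth.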
# IGROV-1 = assay: Cytotoxicity against human IGROV1 cells assessed as cell growth at 10 uM after 48 hrs by SRB assay relative to control; assay type: functional; settings: IGROV-1, 48 h, read-out: Activity; procedure, shortened: as §1
# OVCAR-5 = assay: Cytotoxicity against human OVCAR5 cells assessed as cell growth at 10 uM after 48 hrs by SRB assay relative to control; assay type: functional; settings: OVCAR-5, 48 h, read-out: Activity; procedure, shortened: as §2
# NCI/ADR-RES = assay: Cytotoxicity against human NCI/ADR-RES cells assessed as cell growth at 10 uM after 48 hrs by SRB assay relative to control; assay type: functional; settings: read-out: Activity; procedure, shortened: as §2
# 786-0 = assay: Cytotoxicity against human 786-0 cells assessed as cell growth at 10 uM after 48 hrs by SRB assay relative to control; assay type: functional; settings: 786-0, 48 h, read-out: Activity; procedure, shortened: as §1
# CAKI-1 = assay: Cytotoxicity against human Caki1 cells assessed as cell growth at 10 uM after 48 hrs by SRB assay relative to control; assay type: functional; settings: CAKI-1, 48 h, read-out: Activity; procedure, shortened: as §1
# SN12C = assay: Cytotoxicity against human SN12C cells assessed as cell growth at 10 uM after 48 hrs by SRB assay relative to control; assay type: functional; settings: read-out: Activity; procedure, shortened: as §2
# MCF7 = assay: Cytotoxicity against human MCF7 cells assessed as cell growth at 10 uM after 48 hrs by SRB assay relative to control; assay type: functional; settings: MCF7, 48 h, read-out: Activity; procedure, shortened: as §1
# BT-549 = assay: Cytotoxicity against human BT549 cells assessed as cell growth at 10 uM after 48 hrs by SRB assay relative to control; assay type: functional; settings: BT-549, 48 h, read-out: Activity; procedure, shortened: as §1
# MDA-MB-468 = assay: Cytotoxicity against human MDA-MB-468 cells assessed as cell growth at 10 uM after 48 hrs by SRB assay relative to control; assay type: functional; settings: MDA-MB-468, 48 h, read-out: Activity; procedure, shortened: as §2
# PC-3 [1] = assay: Cytotoxicity against human PC3 cells after 48 hrs by SRB assay; assay type: functional, cell-based; settings: PC-3, 48 h
# Procedure, shortened: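 Second-stage NCI-60 panel run by the NCI Developmental Therapeutics Program, covering nine tumour subpanels. Five concentrations were tested: 0.01, 0.1, 1, 10 and 100 μM. Percentage growth at each level was plotted against log10 drug concentration. GI50, TGI and LC50 were read from these dose-response curves. Subpanel MID values were divided into the full-panel MID to give selectivity ratios.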
# DU-145 = assay: Cytotoxicity against human DU145 cells after 72 hrs by MTT assay; assay type: functional, cell-based; settings: DU-145, 72 h
# Procedure, shortened: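 DU-145 cells grown in RPMI-1640 with 5% heat-inactivated fetal calf serum at 37 °C, 5% CO2. About 2×10^3 cells per well were seeded and incubated for 24 h. Compounds were dissolved in DMSO freshly and diluted into medium (vehicle 0.1% DMSO), then cells were exposed for 72 h. MTT was added for 3 h at 37 °C and absorbance read at 570 nm.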
# [2] = Cytotoxicity against human EKVX cells assessed as cell growth at 10 uM after 48 hrs by SRB assay relative to control; assay type: functional; settings: read-out: Activity; procedure, shortened: as §1
# HOP-62 = assay: Cytotoxicity against human HOP62 cells assessed as cell growth at 10 uM after 48 hrs by SRB assay relative to control; assay type: functional; settings: HOP-62, 48 h, read-out: Activity; procedure, shortened: as §1
# HCC 2998 = assay: Cytotoxicity against human HCC2998 cells assessed as cell growth at 10 uM after 48 hrs by SRB assay relative to control; assay type: functional; settings: HCC 2998, 48 h, read-out: Activity; procedure, shortened: as §1
# HT-29 = assay: Cytotoxicity against human HT-29 cells assessed as cell growth at 10 uM after 48 hrs by SRB assay relative to control; assay type: functional; settings: HT-29, 48 h, read-out: Activity; procedure, shortened: as §1
# SNB-19 = assay: Cytotoxicity against human SNB19 cells assessed as cell growth at 10 uM after 48 hrs by SRB assay relative to control; assay type: functional; settings: SNB-19, 48 h, read-out: Activity; procedure, shortened: as §3
# U-251 = assay: Cytotoxicity against human U251 cells assessed as cell growth at 10 uM after 48 hrs by SRB assay relative to control; assay type: functional; settings: U-251, 48 h, read-out: Activity; procedure, shortened: as §3
# PC-3 [3] = assay: Cytotoxicity against human PC3 cells assessed as cell growth at 10 uM after 48 hrs by SRB assay relative to control; assay type: functional; settings: PC-3, 48 h, read-out: Activity; procedure, shortened: as §2
# HL-60(TB) = assay: Cytotoxicity against human HL-60(TB) cells assessed as cell growth at 10 uM after 48 hrs by SRB assay relative to control; assay type: functional; settings: HL-60, 48 h, read-out: Activity
# Procedure, shortened: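 NCI Developmental Therapeutics Program 60-cell-line screen, first stage: a single dose of 10 μM against the panel, reported as percentage growth.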
# MOLT-4 = assay: Cytotoxicity against human MOLT4 cells assessed as cell growth at 10 uM after 48 hrs by SRB assay relative to control; assay type: functional; settings: MOLT-4, 48 h, read-out: Activity; procedure, shortened: as §2
# RPMI-8226 = assay: Cytotoxicity against human RPMI8226 cells assessed as cell growth at 10 uM after 48 hrs by SRB assay relative to control; assay type: functional; settings: RPMI-8226, 48 h, read-out: Activity; procedure, shortened: as §2
# SR = assay: Cytotoxicity against human SR cells assessed as cell growth at 10 uM after 48 hrs by SRB assay relative to control; assay type: functional; settings: read-out: Activity; procedure, shortened: as §3
# KM12 = assay: Cytotoxicity against human KM12 cells assessed as cell growth at 10 uM after 48 hrs by SRB assay relative to control; assay type: functional; settings: KM12, 48 h, read-out: Activity; procedure, shortened: as §1
Structure (SMILES),growth at 10 µM (Malme-3M) [%],growth at 10 µM (SK-MEL-28) [%],growth at 10 µM (UACC-62) [%],growth at 10 µM (IGROV-1) [%],growth at 10 µM (OVCAR-5) [%],growth at 10 µM (NCI/ADR-RES) [%],growth at 10 µM (786-0) [%],growth at 10 µM (CAKI-1) [%],growth at 10 µM (SN12C) [%],growth at 10 µM (MCF7) [%],growth at 10 µM (BT-549) [%],growth at 10 µM (MDA-MB-468) [%],IC50 (PC-3 [1]) [µM],IC50 (DU-145) [µM],growth at 10 µM [2] [%],growth at 10 µM (HOP-62) [%],growth at 10 µM (HCC 2998) [%],growth at 10 µM (HT-29) [%],growth at 10 µM (SNB-19) [%],growth at 10 µM (U-251) [%],other results
CCOc1cccc(Sc2cc3c(c4nsnc24)C(=O)c2ccccc2C3=O)c1,109,112,109,94.7,117,102,100,84.2,105,78.8,104,108,> 15,> 15,102,91.9,105,106,103,110,–
COc1ccc(Sc2cc3c(c4nsnc24)C(=O)c2ccccc2C3=O)cc1,89.5,116,109,103,103,97.6,94.9,108,107,93.8,92.9,113,> 15,8.26,149,95.2,107,101,114,103,growth at 10 µM (PC-3 [3]): 82.8%; growth at 10 µM (HL-60(TB)): 103%; growth at 10 µM (MOLT-4): 82.9%; growth at 10 µM (RPMI-8226): 101%; growth at 10 µM (SR): 102%; growth at 10 µM (KM12): 101%
Cc1cc(C)cc(Sc2cc3c(c4nsnc24)C(=O)c2ccccc2C3=O)c1,102,112,103,96.7,107,97.5,98.2,91,105,75.8,95.1,116,> 15,> 15,100,91,109,105,107,108,growth at 10 µM (PC-3 [3]): 81.3%; growth at 10 µM (HL-60(TB)): 73.7%; growth at 10 µM (MOLT-4): 71.4%; growth at 10 µM (RPMI-8226): 89.1%; growth at 10 µM (SR): 78.4%; growth at 10 µM (KM12): 105%
O=C1c2ccccc2C(=O)c2c1cc(Sc1ccc(F)cc1F)c1nsnc21,39.5,79.5,53.3,–,110,-26.2,3.74,24,9.12,6.58,66.4,-87,14.8,9.12,98.1,58.5,107,102,87.3,34.5,growth at 10 µM (PC-3 [3]): -9.72%; growth at 10 µM (HL-60(TB)): -37.7%; growth at 10 µM (MOLT-4): -41.6%; growth at 10 µM (RPMI-8226): 6.29%; growth at 10 µM (SR): 0.2%; growth at 10 µM (KM12): 51.8%
Cc1ccc(Sc2cc3c(c4nsnc24)C(=O)c2ccccc2C3=O)c(C)c1,108,119,94.5,95,106,97.8,105,–,98.7,79.8,94.5,100,> 15,15.9,109,79.3,121,101,102,105,growth at 10 µM (PC-3 [3]): 76.1%; growth at 10 µM (HL-60(TB)): 99.9%; growth at 10 µM (MOLT-4): 91%; growth at 10 µM (RPMI-8226): 85.1%; growth at 10 µM (SR): 70.3%; growth at 10 µM (KM12): 96.4%
O=C1c2ccccc2C(=O)c2c1cc(Sc1cccc(Cl)c1)c1nsnc21,-86.6,25,-65,-13.5,109,-15.1,-2.06,-3.69,-66.2,-69.4,36.2,-79.2,5.64,1.75,43.6,42.1,102,102,56.9,-69.5,–
Cc1ccccc1Sc1cc2c(c3nsnc13)C(=O)c1ccccc1C2=O,96.8,106,90.7,80.1,126,59.5,100,81.5,86,66.1,95.3,53.7,> 15,> 15,105,59.5,124,104,104,62.4,growth at 10 µM (PC-3 [3]): 73.3%; growth at 10 µM (HL-60(TB)): 79.5%; growth at 10 µM (MOLT-4): 67.3%; growth at 10 µM (RPMI-8226): 48.6%; growth at 10 µM (SR): 23%; growth at 10 µM (KM12): 103%
COc1cccc(Sc2cc3c(c4nsnc24)C(=O)c2ccccc2C3=O)c1,113,102,87.7,99.9,123,92.7,103,–,95.9,72.8,94.9,93.5,> 15,> 15,105,61.8,105,105,106,101,growth at 10 µM (PC-3 [3]): 76%; growth at 10 µM (HL-60(TB)): 84.5%; growth at 10 µM (MOLT-4): 35.8%; growth at 10 µM (RPMI-8226): 52%; growth at 10 µM (SR): 36.1%; growth at 10 µM (KM12): 97.1%
